The text below walks through data of ChEMBL document CHEMBL1153087, “Synthesis of 4-thiophen-2'-yl-1,4-dihydropyridines as potentiators of the CFTR chloride channel” (Bioorg Med Chem, 2009).

Activity calls are given as the source filed them. No cut-off for these calls is given here.

Type in all cases: cell-based
For data set [1], the target named is Voltage-gated L-type calcium channel (Rattus norvegicus, UniProt P22002+Q02485+P27732). As to the kind of experiment: Inhibition of L-VDCC in rat H9C2 cells assessed as effect on calcium level by Fluo-4 fluorescence assay.
Data set [2] is described as follows: Binding affinity to CFTR deltaF508 mutant expressed in FRT cells coexpressing halide sensitive YFP-H148Q/I152L mutant protein by iodide influx assay. The method, boiled down:
(§1)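 FRT cells stably co-expressing ΔF508-CFTR and YFP-H148Q/I152L, held 20–24 h at 27 °C and assayed 48 h after plating. PBS wash, then 30 min with forskolin plus compound. 14-s YFP read (ex 500, em 535 nm) around iodide injection (100 mM final). Initial slope dF/dt extrapolated by exponential fit of final 10 s. Dose–response Hill fit gave apparent Kd and maximal effect.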

The next data set has as its system FRT. As to the kind of experiment: Potentiation of CFTR deltaF508 mutant expressed in FRT cells coexpressing halide sensitive YFP-H148Q/I152L mutant protein assessed as channel activation by iodide influx assay. The method, boiled down:
as §1

As a reminder, the Kd is a measure of binding affinity in units of concentration. Usually pKd stands for the negative decadic logarithm of the Kd, by convention in mol/L. In the case of `C=CCOC(=O)C1=C(C)NC(C)=C(C(=O)OCC)C1c1sccc1SCC(=O)OC` (stereo unspecified), in data set [1], the “inhibition (INH)” value is “Active”. In data set [2], this compound came in with a Kd of 1.9 µM and a pKd of 5.72.

Consider `COC(=O)C1=C(C)NC(C)=C(C(=O)OC)C1c1cccs1`, for which the “inhibition (INH)” value in data set [1] is “Not Active”. For the same compound, in data set [2], the equilibrium dissociation constant (Kd) amounted to 9.5 µM and the pKd is 5.02.

On to `COC(=O)C1=C(C)NC(C)=C(C(=O)OC)C1c1sccc1C`, for which the outcome in the data set on FRT was inactive. In data set [2], binding was put at a Kd of 3.1 µM and the pKd is 5.51.

In the case of `CC1=C(C(=O)OCc2ccccc2)C(c2sccc2C)C(C(=O)OCc2ccccc2)=C(C)N1`, the result with FRT was Active. In data set [2], this compound had a Kd of 0.7 µM and a negative-log Kd (pKd) of 6.15.

Consider `CCOC(=O)C1=C(C)NC(C)=C(C(=O)OCc2ccccc2)C1c1sccc1SCC(=O)OC` (stereo unspecified), for which the “inhibition (INH)” value in data set [1] is given as “Active”. In data set [2], this compound had a Kd of 0.3 µM and a pKd of 6.52.

Turning to `COC(=O)CSc1ccsc1C1C(C(=O)OCc2ccccc2)=C(C)NC(C)=C1C(=O)OCc1ccccc1`, the result in the data set with FRT was Active. Also, binding in data set [2] was put at a Kd of 0.3 µM.

`CCOC(=O)C1=C(C)NC(C)=C(C(=O)OCc2ccccc2)C1c1sccc1C` (stereo unspecified): the “inhibition (INH)” value in data set [1] was “Active”. In data set [2], this compound displayed a Kd of 0.5 µM and a pKd of 6.3.

For `C=CCOC(=O)C1=C(C)NC(C)=C(C(=O)OCC=C)C1c1sccc1C`, the result in the data set with FRT was Active. In data set [2], this compound returned a Kd of 1 µM and a pKd of 6.

As for `CC1=C(C(=O)OCc2ccccc2)C(c2ccc([N+](=O)[O-])s2)C(C(=O)OCc2ccccc2)=C(C)N1`, in data set [2], the Kd came out at 13.1 µM and the pKd worked out at 4.88.

Turning to `COC(=O)C1=C(C)NC(C)=C(C(=O)OC)C1c1ccc([N+](=O)[O-])s1`, the result in the data set on FRT was Active. In data set [2], this compound gave a Kd of 8.3 µM.

Regarding `C=CCOC(=O)C1=C(C)NC(C)=C(C(=O)OCC=C)C1c1cc(-c2ccccc2)cs1`, the result with FRT was Active. For the same compound, in data set [2], the Kd was determined as 1.5 µM and the pKd worked out at 5.82.

As for `O=c1c(-c2ccc(O)cc2)coc2cc(O)cc(O)c12` [GENISTEIN], binding in data set [2] was characterised by a dissociation constant (Kd) of 16.7 µM.

As to `CCOC(=O)C1=C(C)NC(C)=C(C(=O)OCC)C1c1sccc1C`, in data set [2], the Kd turned out to be 5.7 µM and the pKd is reported as 5.24.

Consider `COC(=O)C1=C(C)NC(C)=C(C(=O)OC)C1c1ccc(C)o1`, for which the outcome with FRT was Active. Further, the “inhibition (INH)” value in data set [1] was “Not Active”. Also, in data set [2], the Kd stood at 6 µM and the pKd amounted to 5.22.

As to `CC1=C(C(=O)OCc2ccccc2)C(c2cc(-c3ccccc3)cs2)C(C(=O)OCc2ccccc2)=C(C)N1`, in the data set with FRT, the outcome was Active. For the same compound, in data set [2], the affinity, expressed as Kd, was 16.5 µM and the pKd was 4.8.

As for `C=CCOC(=O)C1=C(C)NC(C)=C(C(=O)OCC=C)C1c1ccc([N+](=O)[O-])s1`, the Kd in data set [2] is 3.8 µM. That is a single-digit micromolar value.

In the case of `COC(=O)C1=C(C)NC(C)=C(C(=O)OC)C1c1ccc(C)s1`, in the data set on FRT, the result was Active. For the same compound, the “inhibition (INH)” value in data set [1] is recorded as “Not Active”. In data set [2], this compound gave a Kd of 6 µM and a pKd of 5.22.

As for `C=CCOC(=O)C1=C(C)NC(C)=C(C(=O)OCC=C)C1c1sccc1SCC(=O)OC`, the result in the data set on FRT was Active. In data set [2], binding was characterised by a dissociation constant (Kd) of 1.3 µM and the pKd was found to be 5.89.

For `C=CCOC(=O)C1=C(C)NC(C)=C(C(=O)OCC)C1c1sccc1C` (stereo unspecified), the “inhibition (INH)” value in data set [1] was “Active”. Further, in data set [2], the Kd was determined as 0.3 µM and the pKd was determined as 6.52.
